This is an account of results in ChEMBL document CHEMBL4825663 (J Med Chem, 2021).

A short description of series [1]: Toxicity in Beagle dog assessed as increase in total leukocyte and eosinophil counts at >= 100 mg/kg, po and measured after 13 weeks. As to conditions: in vivo, 2184 h. Format: organism-based, Canis lupus familiaris.
A short description of series [2]: Oral bioavailability in Beagle dog at 10 mg/kg measured upto 48 hrs by LC-MS/MS analysis. Format: ADME, organism-based, Canis lupus familiaris. As to conditions: in vivo. A digest of the protocol: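 Plasma pharmacokinetics in male Sprague-Dawley rats and male Beagle dogs (n = 3 per species), each given a single dose by IV at 3 mg/kg and by PO at 10 mg/kg. Cmax, Tmax, T1/2 and AUClast were derived for each route. F (%) was calculated from the PO and IV AUClast.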

Series [3] is described as follows: Drug distribution in Sprague-Dawley rat liver. It is filed as ADME, tissue-based. As to conditions: in vivo.
Series [4] in a line: Cmax in Sprague-Dawley rat at 10 mg/kg, po measured upto 48 hrs by LC-MS/MS analysis. Particulars: in vivo.
Series [5] deals with T1, Broad substrate specificity ATP-binding cassette transporter ABCG2 (Homo sapiens, UniProt Q9UNQ0).
T1 sequence (Q9UNQ0 whole entry): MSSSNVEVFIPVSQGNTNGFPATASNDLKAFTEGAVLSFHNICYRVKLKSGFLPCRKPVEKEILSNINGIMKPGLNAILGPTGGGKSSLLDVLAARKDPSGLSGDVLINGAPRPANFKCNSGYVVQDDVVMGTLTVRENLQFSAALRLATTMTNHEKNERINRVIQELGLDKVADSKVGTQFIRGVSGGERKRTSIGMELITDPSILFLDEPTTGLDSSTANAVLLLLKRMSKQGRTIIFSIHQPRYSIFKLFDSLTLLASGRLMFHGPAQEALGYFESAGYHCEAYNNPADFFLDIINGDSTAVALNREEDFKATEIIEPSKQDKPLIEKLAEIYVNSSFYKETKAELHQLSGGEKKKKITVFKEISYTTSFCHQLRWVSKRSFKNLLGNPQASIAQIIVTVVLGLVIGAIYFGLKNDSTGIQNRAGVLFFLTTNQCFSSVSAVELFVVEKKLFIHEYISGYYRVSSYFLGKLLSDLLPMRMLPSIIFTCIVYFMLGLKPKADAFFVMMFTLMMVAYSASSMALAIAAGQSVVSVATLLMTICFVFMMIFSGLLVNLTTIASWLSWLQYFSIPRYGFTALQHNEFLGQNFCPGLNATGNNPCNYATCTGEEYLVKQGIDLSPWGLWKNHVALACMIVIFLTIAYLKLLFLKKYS
In words: Inhibition of sulfasalazine-stimulated BCRP ATP ase activity (unknown origin).

Series [6] addresses ATP-binding cassette sub-family C member 3 (Homo sapiens, UniProt O15438). In words: Inhibition of […]-stimulated MRP3 ATPase activity (unknown origin) in presence of GSH.
The nature of series [7]: AUClast in Sprague-Dawley rat at 10 mg/kg, po measured upto 48 hrs by LC-MS/MS analysis. It is filed as ADME, organism-based. More on the design: route oral, dose 10 mg/kg, time <=48. Particulars: in vivo. Put shortly:
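Single dose in male Sprague-Dawley rats and male Beagle dogs (n = 3 per species), given 3 mg/kg IV or 10 mg/kg PO. Plasma was sampled to derive Cmax, Tmax, T1/2 and AUClast by each route. Oral bioavailability (F) was calculated from the PO and IV AUClast.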

Series [8] is described as follows: Tmax in Beagle dog at 10 mg/kg, po measured upto 48 hrs by LC-MS/MS analysis. As to conditions: in vivo.
The target in series [9] is ATP-dependent translocase ABCB1 (Homo sapiens, UniProt P08183). In words: Inhibition of paclitaxel stimulated- P-gp ATPase activity (unknown origin).
A short description of series [10]: Half life in Sprague-Dawley rat at 20 mg/kg, po measured upto 24 hrs by LC-MS/MS analysis. Particulars: in vivo.
Series [11] is described as follows: AUClast in Sprague-Dawley rat at 6 mg/kg, iv measured upto 24 hrs by LC-MS/MS analysis. Format: ADME, organism-based. Particulars: in vivo. More on the design: route intravenous, dose 6 mg/kg, time <=24.
The test system of another series is MDA-MB-231. The series is described as follows: Antitumor activity against human MDA-MB-231 cells xenografted in athymic nude mouse assessed as reduction in median number of days for tumor to reach two tumor mass doubling at 30 mg/kg, po administered every other day for 4 doses in presence of 12 mg/kg encequidar and monitored for 70 to 82 days (reference value: 13.1 day). It is filed as functional. As to conditions: time 70-82 day. (Xenograft models place foreign cells or tissue in a host animal.)

A further series relates to NCI-H460. In words: Antitumor activity against human NCI-H460 cells xenografted in athymic nude mouse assessed as median tumor growth delay at 18 mg/kg, iv administered every other day for 4 doses and monitored for 48 days. It is filed as functional. As to conditions: time 48 day. A digest of the protocol: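 Female athymic NCr-nu mice carried subcutaneous NCI-H460 xenografts. […] Tumor weights and body weights were followed for 48 days after implantation. Read-out was median tumor growth delay.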

Series [12] in a line: Drug accumulation in Beagle dog plasma at 6 mg/kg, po administered once per week for 4 weeks in presence of 3 mg/kg encequidar by LC-MS/MS analysis. Format: ADME, organism-based, Canis lupus familiaris. Particulars: in vivo, 672 h.
A short description of series [13]: AUClast in Sprague-Dawley rat at 20 mg/kg, po measured upto 24 hrs in presence of 10 mg/kg encequidar by LC-MS/MS analysis. It is filed as ADME, organism-based. On the set-up: route oral, dose 20 mg/kg, time <=24. As to conditions: in vivo.
Series [14] can be described thus: Neurotoxicity in Sprague-Dawley rat assessed as reduction in nociceptive threshold at 6 mg/kg, iv measured after day 5, 7, 11 and 14. Format: toxicity, organism-based. As to conditions: in vivo. Put shortly: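 Healthy rats received IV paclitaxel (Taxol) at 0 (vehicle), 3 or 6 mg/kg, four times at 2-day intervals (cumulative 12 or 24 mg/kg), n = 5/group. Paw pressure threshold (mmHg to elicit response, back paws) was measured by Randall–Selitto test. Data were analysed by one-way ANOVA, then Dunnett's test versus control.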

Series [15] in a line: Drug absorption in fed Sprague-Dawley rat at 20 mg/kg, po measured upto 24 hrs in presence of 10 mg/kg encequidar by LC-MS/MS analysis. Format: ADME, organism-based. Particulars: in vivo.
Series [16] in a line: Ratio of drug concentration in BALB/c mouse small intestine to plasma at 20 mg/kg, po measured upto 24 hrs in presence of 10 mg/kg encequidar by LC-MS/MS analysis. Format: ADME, organism-based.
Series [17] in a line: Half life in Sprague-Dawley rat at 6 mg/kg, iv measured upto 24 hrs by LC-MS/MS analysis. Particulars: in vivo.

SMILES strings stand for the structures. pIC50: −log10 of the molar value.

Sequence of ATP-binding cassette sub-family C member 3 (O15438 whole entry): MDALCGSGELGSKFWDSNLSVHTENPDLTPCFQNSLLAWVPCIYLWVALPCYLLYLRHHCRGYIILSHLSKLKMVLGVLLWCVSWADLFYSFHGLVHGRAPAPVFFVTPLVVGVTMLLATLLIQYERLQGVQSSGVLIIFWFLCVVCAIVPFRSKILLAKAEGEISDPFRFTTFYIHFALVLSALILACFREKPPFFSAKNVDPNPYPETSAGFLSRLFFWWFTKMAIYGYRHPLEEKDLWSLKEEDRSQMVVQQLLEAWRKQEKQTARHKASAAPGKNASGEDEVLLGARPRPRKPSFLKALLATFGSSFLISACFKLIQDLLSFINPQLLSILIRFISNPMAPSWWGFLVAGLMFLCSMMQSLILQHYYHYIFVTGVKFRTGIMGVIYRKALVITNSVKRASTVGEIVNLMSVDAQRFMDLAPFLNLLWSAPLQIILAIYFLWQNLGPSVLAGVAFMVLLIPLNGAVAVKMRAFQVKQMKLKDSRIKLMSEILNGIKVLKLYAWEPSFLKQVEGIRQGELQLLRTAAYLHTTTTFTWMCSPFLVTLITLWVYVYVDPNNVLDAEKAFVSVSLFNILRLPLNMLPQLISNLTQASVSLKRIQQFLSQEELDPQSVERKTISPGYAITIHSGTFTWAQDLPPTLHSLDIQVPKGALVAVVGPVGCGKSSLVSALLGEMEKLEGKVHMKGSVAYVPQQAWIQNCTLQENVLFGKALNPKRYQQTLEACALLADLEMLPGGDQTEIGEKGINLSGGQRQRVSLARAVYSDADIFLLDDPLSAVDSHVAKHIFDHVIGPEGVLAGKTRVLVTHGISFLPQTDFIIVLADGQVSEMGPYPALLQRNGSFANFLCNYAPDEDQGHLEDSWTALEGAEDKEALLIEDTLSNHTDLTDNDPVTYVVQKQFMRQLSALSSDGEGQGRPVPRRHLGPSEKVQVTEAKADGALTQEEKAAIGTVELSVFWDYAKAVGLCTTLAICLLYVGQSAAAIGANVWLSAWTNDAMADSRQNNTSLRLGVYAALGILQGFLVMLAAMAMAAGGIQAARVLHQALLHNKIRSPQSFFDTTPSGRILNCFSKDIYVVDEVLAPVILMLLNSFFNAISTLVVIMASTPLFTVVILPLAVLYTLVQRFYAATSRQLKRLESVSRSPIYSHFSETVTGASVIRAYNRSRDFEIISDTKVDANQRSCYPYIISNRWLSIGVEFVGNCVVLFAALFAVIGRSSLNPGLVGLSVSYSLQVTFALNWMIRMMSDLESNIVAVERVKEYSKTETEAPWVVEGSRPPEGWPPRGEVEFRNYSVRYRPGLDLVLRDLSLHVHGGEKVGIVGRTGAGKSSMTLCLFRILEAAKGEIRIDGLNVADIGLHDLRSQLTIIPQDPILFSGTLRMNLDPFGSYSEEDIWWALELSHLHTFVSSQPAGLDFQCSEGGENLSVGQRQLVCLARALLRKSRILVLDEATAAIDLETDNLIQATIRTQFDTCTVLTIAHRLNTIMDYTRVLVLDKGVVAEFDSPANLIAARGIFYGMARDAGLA
Sequence of ATP-dependent translocase ABCB1 (P08183 whole entry): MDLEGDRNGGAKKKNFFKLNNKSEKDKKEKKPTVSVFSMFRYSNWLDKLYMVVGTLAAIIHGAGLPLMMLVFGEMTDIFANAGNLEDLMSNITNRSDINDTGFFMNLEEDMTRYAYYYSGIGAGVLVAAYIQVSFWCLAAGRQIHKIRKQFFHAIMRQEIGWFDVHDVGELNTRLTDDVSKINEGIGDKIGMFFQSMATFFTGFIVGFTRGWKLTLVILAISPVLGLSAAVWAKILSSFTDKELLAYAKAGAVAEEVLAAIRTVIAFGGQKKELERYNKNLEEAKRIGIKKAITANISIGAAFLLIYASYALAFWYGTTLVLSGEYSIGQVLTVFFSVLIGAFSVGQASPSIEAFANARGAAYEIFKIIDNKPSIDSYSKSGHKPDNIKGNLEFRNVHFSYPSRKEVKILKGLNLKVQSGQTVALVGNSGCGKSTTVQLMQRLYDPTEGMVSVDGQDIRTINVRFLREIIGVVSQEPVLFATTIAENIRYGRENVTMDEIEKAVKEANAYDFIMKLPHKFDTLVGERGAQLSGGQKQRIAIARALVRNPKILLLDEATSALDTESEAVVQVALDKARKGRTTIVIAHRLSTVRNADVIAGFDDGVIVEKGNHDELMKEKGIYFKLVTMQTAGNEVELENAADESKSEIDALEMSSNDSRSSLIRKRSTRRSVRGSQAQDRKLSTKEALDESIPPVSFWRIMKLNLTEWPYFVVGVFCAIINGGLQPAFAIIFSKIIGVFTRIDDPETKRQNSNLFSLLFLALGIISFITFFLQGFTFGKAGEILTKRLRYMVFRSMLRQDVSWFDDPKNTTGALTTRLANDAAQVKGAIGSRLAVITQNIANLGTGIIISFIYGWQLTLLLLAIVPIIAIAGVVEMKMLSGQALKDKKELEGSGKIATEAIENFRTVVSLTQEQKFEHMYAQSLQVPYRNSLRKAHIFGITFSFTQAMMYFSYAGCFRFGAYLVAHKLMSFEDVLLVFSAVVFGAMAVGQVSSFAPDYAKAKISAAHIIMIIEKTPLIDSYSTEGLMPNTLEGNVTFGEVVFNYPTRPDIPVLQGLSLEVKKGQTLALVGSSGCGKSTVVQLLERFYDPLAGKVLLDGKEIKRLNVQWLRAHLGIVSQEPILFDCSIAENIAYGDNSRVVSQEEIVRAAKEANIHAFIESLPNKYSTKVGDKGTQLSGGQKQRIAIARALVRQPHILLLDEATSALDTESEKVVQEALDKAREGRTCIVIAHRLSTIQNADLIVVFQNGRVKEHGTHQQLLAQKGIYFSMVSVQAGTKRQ

In the case of `COc1cc2c(cc1OC)CN(CCc1ccc(-n3nnc(-c4cc(OC)c(OC)cc4NC(=O)c4cc(=O)c5ccccc5o4)n3)cc1)CC2`, the Activity result in series [1] is “Toxic”. Also, the bioavailability in series [2] was 11.2%. In series [3], the Drug uptake result is “Active”. Moreover, the Cmax in [4] amounted to 7.1 ng/mL. The pIC50 is under 5.43 in series [5], under 4.00 in series [6] and 9.22 in series [9]. The molecule further returned an AUC(0-t) at 48 h in [7] of 129 ng·h/mL. The Tmax in series [8] stood at 13.3 h.
On to `CC(=O)O[C@H]1C(=O)[C@@]2(C)[C@H]([C@H](OC(=O)c3ccccc3)[C@]3(O)C[C@H](OC(=O)[C@H](O)[C@@H](NC(=O)c4ccccc4)c4ccccc4)C(C)=C1C3(C)C)[C@]1(OC(C)=O)CO[C@@H]1C[C@@H]2O` [PACLITAXEL], for which the half-life at 24 h is 8 h in series [10] and 7.7 h in series [17]. The AUC(0-t) at 24 h is 2730 ng·h/mL in series [11] and 3760 ng·h/mL in [13]. For the same molecule, the Time was over 69 days in the series with MDA-MB-231 and 8.5 days with NCI-H460. Also, the Drug uptake result in series [12] is “Not Active”. For the same molecule, in [14], the Activity result was “Toxic”. In [15], the Drug absorption result is “Not Active”. Moreover, the Kp at 24 h in [16] was over 1.

One may read the bioavailability as dose-corrected exposure relative to a reference, in per cent. Lower therefore signals little systemic uptake. What is called Cmax is the highest concentration seen after dosing. As a reminder, the pIC50 is the IC50 on a negative log10 scale, so that one unit is a factor of ten. What is called AUC(0-t) is exposure summed from dosing to a finite time, without extrapolation to infinity. Usually Tmax stands for the time from dosing to the highest level. Usually half-life stands for the time needed for the level to fall by half in the phase considered. As a reminder, the Kp is the ratio of the level in a tissue or fluid to that in plasma or blood.
